For eleven compounds, IC50 and half-life results are on record in ChEMBL document CHEMBL5131563, “Accelerated Identification of Cell Active KRAS Inhibitory Macrocyclic Peptides using Mixture Libraries and Automated Ligand Identification System (ALIS) Technology” (J Med Chem, 2022).

Structures are written as SMILES. *1 amine or outer side, *2 acyl side, *3 side chain or, on linkers, in order; H or OH if unused. Where a SMILES comes first, the peptide text is derived from it. Bridges are numbered along the chain shown (N, C = ends). [ ]: non-standard residue; d: D form. Phe(3,4,5-F3) = N[C@@H](Cc1cc(F)c(F)c(F)c1)C(=O)O; Pro(trans-3-OAllyl) = C=CCO[C@H]1CCN[C@@H]1C(=O)O; X2 = O=C([C@@H]1[C@H]2CC[C@H](C2)N1[*:1])[*:2]; Pro(3R-Ph) = O=C(O)[C@H]1NCC[C@@H]1c1ccccc1; Ala(4-thiazolyl) = N[C@@H](Cc1cscn1)C(=O)O; Bip = N[C@@H](Cc1ccc(-c2ccccc2)cc1)C(=O)O; X5 = C[C@H]1CCN([*:1])[C@@H]1C(=O)[*:2]; Ala(cPent) = N[C@@H](CC1CCCC1)C(=O)O; Abu(4-CN) = N#CCC[C@H](N)C(=O)O; Aad = N[C@@H](CCCC(=O)O)C(=O)O; Cha = N[C@@H](CC1CCCCC1)C(=O)O; Ahp(2) = CCCCC[C@H](N)C(=O)O; Cba = N[C@@H](CC1CCC1)C(=O)O; hLeu = CC(C)CC[C@H](N)C(=O)O; Nle = CCCC[C@H](N)C(=O)O

The term IC50 denotes the point on the concentration scale where inhibition reaches its midpoint. By half-life is commonly meant the time needed for the level to fall by half in the phase considered.

One data set concerns the target GTPase KRas (Homo sapiens, UniProt P01116, G12D). As to the kind of experiment: Inhibition of recombinant biotinylated KRAS G12D mutant (unknown origin) assessed as inhibition of SOS-catalyzed nucleotide exchange preincubated for 60 mins followed by addition of human SOS protein and unlabeled GTP and measured after 60 mins by TR-FRET analysis. In a few lines: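 Biotinylated KRAS G12D was treated in EDTA buffer (1 h, RT), then loaded at 90 nM with 900 nM Bodipy-GDP and 15 nM Tb-streptavidin in Mg2+ buffer, HEPES pH 7.5 (6 h, RT). It was used at 1.5 nM assay solution with a 10-point, 3-fold DMSO compound series for 60 min at RT. A solution of 120 nM human SOS plus GTP was added for 60 min. The read-out was TR-FRET at 520/495 nm, normalized to DMSO and saturating-inhibitor controls, with a 4-parameter fit.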
(In general: In TR-FRET formats the signal depends on donor and acceptor labels being close together.)

A short description of data set [1]: Stability in human HeLa cell homogenate assessed as half life by LC-MS/MS analysis. The data set is classed as ADME, cell-based. In a few lines:
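HeLa cells suspended at 1 × 10^6 cells/mL, probe-sonicated on ice until homogeneous, stored frozen at –20 °C. Peptides incubated with homogenate (1 × 10^6 cells/mL equivalent); peptide loss over time quantified by LC-MS/MS to derive t1/2.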

Chain of GTPase KRas (P01116 whole entry G12D): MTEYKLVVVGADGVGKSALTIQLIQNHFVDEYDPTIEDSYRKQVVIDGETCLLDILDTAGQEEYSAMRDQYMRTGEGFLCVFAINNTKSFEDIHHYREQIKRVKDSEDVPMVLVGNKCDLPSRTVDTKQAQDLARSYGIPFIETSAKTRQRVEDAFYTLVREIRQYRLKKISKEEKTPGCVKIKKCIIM

On to `CC[C@H](C)[C@@H]1NC(=O)[C@H](Cc2ccc(O)cc2)NC(=O)[C@H](CC(C)C)NC(=O)[C@@H]2CCCN2C(=O)[C@@H](NC(=O)[C@H](CCCNC(=N)N)NC(=O)[C@H](CCCNC(=N)N)NC(C)=O)CSSC[C@@H](C(=O)N[C@@H](CCCNC(=N)N)C(=O)N[C@@H](CCCNC(=N)N)C(N)=O)NC(=O)[C@H](C(C)C)NC(=O)[C@@H]2CCCN2C(=O)[C@H](CC(=O)O)NC(=O)[C@H](Cc2cc(F)c(F)c(F)c2)NC(=O)[C@H](Cc2cscn2)NC1=O` (Ac-RRCPLYI[Ala(4-thiazolyl)][Phe(3,4,5-F3)]DPVCRR-NH2; disulfide 3-13), for which, on GTPase KRas, the IC50 was > 11100 nM.

For `CC(=O)N[C@@H](CCCNC(=N)N)C(=O)N[C@@H](CCCNC(=N)N)C(=O)N[C@H]1CSSC[C@@H](C(=O)N[C@@H](CCCNC(=N)N)C(=O)N[C@@H](CCCNC(=N)N)C(N)=O)NC(=O)[C@H](C(C)C)NC(=O)[C@@H]2CCCN2C(=O)[C@H](CC(=O)O)NC(=O)[C@H](Cc2ccc(O)cc2)NC(=O)[C@H](CO)NC(=O)[C@H](CCC(C)C)NC(=O)[C@H](Cc2ccc(O)cc2)NC(=O)[C@H](CC(C)C)NC(=O)[C@@H]2CCCN2C1=O` (Ac-RRCPLY[hLeu]SYDPVCRR-NH2; disulfide 3-13), on GTPase KRas, the IC50 is > 11100 nM. In data set [1], the half-life turned out to be 28 min.

Take `CCCC[C@@H]1NC(=O)[C@H]([C@@H](C)CC)NC(=O)[C@H](Cc2ccc(O)cc2)NC(=O)[C@H](CC(C)C)NC(=O)[C@@H]2CCCN2C(=O)[C@@H](NC(=O)[C@H](CCCNC(=N)N)NC(=O)[C@H](CCCNC(=N)N)NC(C)=O)CSSC[C@@H](C(=O)N[C@@H](CCCNC(=N)N)C(=O)N[C@@H](CCCNC(=N)N)C(N)=O)NC(=O)[C@H](C(C)C)NC(=O)[C@@H]2CCCN2C(=O)[C@H](CC(=O)O)NC(=O)[C@H](Cc2ccc(O)cc2)NC1=O` (Ac-RRCPLYI[Nle]YDPVCRR-NH2; disulfide 3-13): the IC50 at GTPase KRas was > 11100 nM. Moreover, the half-life in data set [1] is 25 min.

For `CC[C@H](C)[C@@H]1NC(=O)[C@H](Cc2ccc(-c3ccccc3)cc2)NC(=O)[C@H](CC2CCC2)NC(=O)[C@@H]2[C@@H](c3ccccc3)CCN2C(=O)[C@@H](NC(=O)[C@H](CCCNC(=N)N)NC(=O)[C@H](CCCNC(=N)N)NC(C)=O)CSSC[C@@H](C(=O)N[C@@H](CCCNC(=N)N)C(=O)N[C@@H](CCCNC(=N)N)C(N)=O)NC(=O)[C@H](C(C)C)NC(=O)[C@@H]2CCCN2C(=O)[C@H](CC(=O)O)NC(=O)[C@H](Cc2ccc(O)cc2)NC(=O)[C@H](CO)NC1=O` (Ac-RRC[Pro(3R-Ph)][Cba][Bip]ISYDPVCRR-NH2; disulfide 3-13), at GTPase KRas, the IC50 turned out to be 7 nM.

Regarding `CC[C@H](C)[C@@H]1NC(=O)[C@H](Cc2ccc(-c3ccccc3)cc2)NC(=O)[C@H](CC(C)C)NC(=O)[C@@H]2[C@@H](c3ccccc3)CCN2C(=O)[C@@H](NC(=O)[C@H](CCCNC(=N)N)NC(=O)[C@H](CCCNC(=N)N)NC(C)=O)CSSC[C@@H](C(=O)N[C@@H](CCCNC(=N)N)C(=O)N[C@@H](CCCNC(=N)N)C(N)=O)NC(=O)[C@H](C(C)C)NC(=O)[C@@H]2CCCN2C(=O)[C@H](CC(=O)O)NC(=O)[C@H](Cc2ccc(O)cc2)NC(=O)[C@H](CO)NC1=O` (Ac-RRC[Pro(3R-Ph)]L[Bip]ISYDPVCRR-NH2; disulfide 3-13), the IC50 at GTPase KRas amounted to 1 nM.

As for `CC(=O)N[C@@H](CCCNC(=N)N)C(=O)N[C@@H](CCCNC(=N)N)C(=O)N[C@H]1CSSC[C@@H](C(=O)N[C@@H](CCCNC(=N)N)C(=O)N[C@@H](CCCNC(=N)N)C(N)=O)NC(=O)[C@H](C(C)C)NC(=O)[C@@H]2CCCN2C(=O)[C@H](CC(=O)O)NC(=O)[C@H](Cc2ccc(O)cc2)NC(=O)[C@H](CO)NC(=O)[C@H](CC2CCCC2)NC(=O)[C@H](CC2CCCCC2)NC(=O)[C@H](CC(C)C)NC(=O)[C@@H]2CCCN2C1=O` (Ac-RRCPL[Cha][Ala(cPent)]SYDPVCRR-NH2; disulfide 3-13), the IC50 at GTPase KRas is > 11100 nM. The half-life in data set [1] is 21 min.

Take `CC[C@H](C)[C@@H]1NC(=O)[C@H](Cc2ccc(-c3ccccc3)cc2)NC(=O)[C@H](CC(C)C)NC(=O)[C@@H]2CCCN2C(=O)[C@@H](NC(=O)[C@H](CCCNC(=N)N)NC(=O)[C@H](CCCNC(=N)N)NC(C)=O)CSSC[C@@H](C(=O)N[C@@H](CCCNC(=N)N)C(=O)N[C@@H](CCCNC(=N)N)C(N)=O)NC(=O)[C@H](CCCC(=O)O)NC(=O)[C@@H]2[C@@H](C)CCN2C(=O)[C@H](CC(=O)O)NC(=O)[C@H](Cc2ccc(O)cc2)NC(=O)[C@H](CO)NC1=O` (Ac-RRCPL[Bip]ISYD[X5][Aad]CRR-NH2; disulfide 3-13): the IC50 on GTPase KRas stood at 43 nM.

For the compound `C=CCO[C@H]1CCN2C(=O)[C@@H](NC(=O)[C@H](CCCNC(=N)N)NC(=O)[C@H](CCCNC(=N)N)NC(C)=O)CSSC[C@@H](C(=O)N[C@@H](CCCNC(=N)N)C(=O)N[C@@H](CCCNC(=N)N)C(N)=O)NC(=O)[C@H](C(C)C)NC(=O)[C@@H]3CCCN3C(=O)[C@H](CC(=O)O)NC(=O)[C@H](Cc3ccc(O)cc3)NC(=O)[C@H](CO)NC(=O)[C@H]([C@@H](C)CC)NC(=O)[C@H](Cc3ccc(-c4ccccc4)cc3)NC(=O)[C@H](CC3CCC3)NC(=O)[C@H]12` (Ac-RRC[Pro(trans-3-OAllyl)][Cba][Bip]ISYDPVCRR-NH2; disulfide 3-13), the IC50 on GTPase KRas was 2 nM.

Turning to `CCCCC[C@@H]1NC(=O)[C@@H]2CCCN2C(=O)[C@H](CC(=O)O)NC(=O)[C@H](Cc2ccc(O)cc2)NC(=O)[C@H](CO)NC(=O)[C@H]([C@@H](C)CC)NC(=O)[C@H](Cc2ccc(-c3ccccc3)cc2)NC(=O)[C@H](CC(C)C)NC(=O)[C@@H]2CCCN2C(=O)[C@@H](NC(=O)[C@H](CCCNC(=N)N)NC(=O)[C@H](CCCNC(=N)N)NC(C)=O)CSSC[C@@H](C(=O)N[C@@H](CCCNC(=N)N)C(=O)N[C@@H](CCCNC(=N)N)C(N)=O)NC1=O` (Ac-RRCPL[Bip]ISYDP[Ahp(2)]CRR-NH2; disulfide 3-13), the IC50 at GTPase KRas was found to be 5 nM.

With `CC[C@H](C)[C@@H]1NC(=O)[C@H](Cc2ccc(-c3ccccc3)cc2)NC(=O)[C@H](CC(C)C)NC(=O)[C@@H]2CCCN2C(=O)[C@@H](NC(=O)[C@H](CCCNC(=N)N)NC(=O)[C@H](CCCNC(=N)N)NC(C)=O)CSSC[C@@H](C(=O)N[C@@H](CCCNC(=N)N)C(=O)N[C@@H](CCCNC(=N)N)C(N)=O)NC(=O)[C@H](CCC#N)NC(=O)[C@@H]2CCCN2C(=O)[C@H](CC(=O)O)NC(=O)[C@H](Cc2ccc(O)cc2)NC(=O)[C@H](CO)NC1=O` (Ac-RRCPL[Bip]ISYDP[Abu(4-CN)]CRR-NH2; disulfide 3-13), the IC50 at GTPase KRas worked out at 24 nM.

With `CC[C@H](C)[C@@H]1NC(=O)[C@H](Cc2ccc(-c3ccccc3)cc2)NC(=O)[C@H](CC(C)C)NC(=O)[C@@H]2[C@H]3CC[C@H](C3)N2C(=O)[C@@H](NC(=O)[C@H](CCCNC(=N)N)NC(=O)[C@H](CCCNC(=N)N)NC(C)=O)CSSC[C@@H](C(=O)N[C@@H](CCCNC(=N)N)C(=O)N[C@@H](CCCNC(=N)N)C(N)=O)NC(=O)[C@H](C(C)C)NC(=O)[C@@H]2CCCN2C(=O)[C@H](CC(=O)O)NC(=O)[C@H](Cc2ccc(O)cc2)NC(=O)[C@H](CO)NC1=O` (Ac-RRC[X2]L[Bip]ISYDPVCRR-NH2; disulfide 3-13), the IC50 at GTPase KRas was 201 nM.
